Compound activity: PubChem BioAssay, Johns Hopkins Ion Channel Center
Rows were chosen to be rich in hits. Some 3.1% of all compounds tested hit in one or more screens of this group.
hERG protect = compounds protecting human hERG from proarrhythmic drug block | Q12809 | CHO-hERG, FluxOR thallium flux, dofetilide IC70 present | activation (rescue from dofetilide block), less the hit threshold, % at 10 µM | 0.51% of 310,000 active | AID 1511;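 active means activation above the mean of controls blocked by dofetilide plus 5 SD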;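 further: thallium influx through hERG after potassium depolarization seen as dye fluorescence rise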
KCNK3 inh = human KCNK3 channel inhibition, primary screen; 0.84% of 340,000 active; CHO-KCNK3 thallium flux, FluxOR fluorescence; active compounds read low; B-score at 10 µM;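 active means B-score under library mean minus 4 SD, starting fluorescence ratio at most library mean plus 5 SD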;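 further: more negative B-score means stronger inhibition of thallium flux through KCNK3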
KCNK9 inh = inhibitors of human KCNK9 two-pore domain potassium channel; Q9NPC2; HEK293 KCNK9, FluxOR thallium flux fluorescence; active compounds read low; B-score at 10 µM; 1.2% of 310,000 active;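 active means ratio B-score over 3 SD below the library mean, with starting fluorescence within 5 SD of its mean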;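 further: negative B-score means less thallium flux so channel inhibition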
KCNQ1 block = inhibitors of human KCNQ1 potassium channel. P51787. CHO-K1 KCNQ1, FluxOR thallium flux fluorescence; active compounds read high. B-score at 10 µM. 1.3% of 310,000 active;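 active means compounds whose thallium flux B-score, printed positive for inhibition, exceeds three library SD while starting fluorescence stays within three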;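 further: channel opened by potassium depolarization with thallium stimulus after 20 min compound exposure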
Target sequence (P51787 whole entry, looked up): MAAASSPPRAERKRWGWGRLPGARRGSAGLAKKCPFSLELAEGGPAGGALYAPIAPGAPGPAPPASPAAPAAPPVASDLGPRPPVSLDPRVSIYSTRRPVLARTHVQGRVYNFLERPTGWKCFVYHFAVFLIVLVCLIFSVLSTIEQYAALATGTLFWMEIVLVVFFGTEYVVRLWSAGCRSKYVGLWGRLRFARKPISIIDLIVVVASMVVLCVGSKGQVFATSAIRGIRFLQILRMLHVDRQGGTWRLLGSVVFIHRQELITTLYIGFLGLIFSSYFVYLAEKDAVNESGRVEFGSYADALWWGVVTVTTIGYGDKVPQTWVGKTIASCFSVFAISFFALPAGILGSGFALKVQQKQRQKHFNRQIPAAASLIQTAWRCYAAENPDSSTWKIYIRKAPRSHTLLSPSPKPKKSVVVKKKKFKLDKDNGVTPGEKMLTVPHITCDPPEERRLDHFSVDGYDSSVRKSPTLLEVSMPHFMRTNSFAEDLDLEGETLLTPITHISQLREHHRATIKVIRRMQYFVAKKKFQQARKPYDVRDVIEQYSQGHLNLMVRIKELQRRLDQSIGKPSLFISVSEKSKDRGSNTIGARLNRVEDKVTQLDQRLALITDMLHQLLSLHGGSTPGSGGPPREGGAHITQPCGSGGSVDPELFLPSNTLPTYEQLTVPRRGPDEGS
KCNQ1 act = potentiators or activators of human KCNQ1 potassium channel. CHO-K1 KCNQ1, thallium flux FluxOR fluorescence; active compounds read high. B-score at 10 µM. 0.35% of 310,000 active. AID 2648;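 active means fluorescence ratio B-score, a plate-corrected score, at least three library SD, with initial intensity B-score within 5 SD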
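System: CHO-K1 cells stably expressing KCNQ1 / Medium: assay buffer for compound exposure, DMSO matched across wells / Reagent: thallium- and potassium-containing depolarizing buffer / Compound: one concentration, matched DMSO / Incubation: 20 min compound pretreatment at room temperature / Measured by: kinetic FluxOR fluorescence, 10 s baseline plus 110 s post-stimulus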
KCNQ1 block val = reconfirmed blocker of the human KCNQ1 potassium channel. shares compounds with KCNQ1 block. KCNQ1 cell line, FluxOR thallium flux fluorescence. inhibition, % at 10 µM. 93% of 1,600 active;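 active means primary screen active, with duplicate mean exceeding buffer control mean plus 3 SD of buffer wells, cut at about 28% in these data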
CHO Tl flux = KCNQ1 inhibitor counter-screen hit in parental CHO cells; shares compounds with KCNQ1 block; parental CHO-K1, FluxOR thallium flux fluorescence ratio; active compounds read low; zero means no signal rise above baseline; fluorescence ratio (Tl flux) at 10 µM; 21% of 1,600 active;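 active means mean of duplicate thallium-flux fluorescence ratios in parental host cells more than 5 SD below the buffer control mean, cut at about 0.38 in these data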;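 further: ratio is peak minus minimum fluorescence divided by baseline fluorescence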
KCNQ1 APC inh = blocks human KCNQ1 current in automated patch clamp | shares compounds with KCNQ1 block | KCNQ1-CHO cells | calls only at 10 µM | 20% of 490 active;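 active means KCNQ1 current drop exceeding 3 SD of negative control wells, seen in both duplicate runs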;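 further: steady state current during a 2 s step from -80 to +40 mV; negative values mean current inhibition and positive values mean potentiation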
KCNQ2 spec = rat KCNQ2 inhibition in KCNQ1 inhibitor specificity screen | AID 651746 | KCNQ2 cells, FluxOR thallium flux fluorescence | 71% of 1,600 active | shares compounds with KCNQ1 block | inhibition, % at 10 µM;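 active means mean percent inhibition of the KCNQ2 thallium signal more than 5 SD above the buffer-only control wells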;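 further: KCNQ2 expressed in CHO cells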
KCNQ1-KCNE1 inh = KCNQ1 inhibitor that also blocks human KCNQ1/KCNE1 channel; 77% of 1,600 active; KCNQ1/KCNE1 cells, FluxOR thallium flux fluorescence; shares compounds with KCNQ1 block; inhibition, % at 10 µM;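 active means mean percent inhibition of duplicate wells above the buffer-only control mean plus 3 SD of those controls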
Of the large screens only hits and unclear results are named; the others gave an inactive call (follow-up assays come after a bar, where shown).

COc1ccc(C(=O)C2CCCN(Cc3cccn3-c3ccc(Cl)cn3)C2)c(OC)c1 (configuration not stated)	KCNQ1 block 11 | KCNQ1 block val 82 | CHO Tl flux inactive | KCNQ2 spec 85% | KCNQ1-KCNE1 inh inactive
CC(N=c1ccccn1C(=O)Nc1ccc(Cl)cc1)c1ccco1 (configuration not stated)	KCNQ1 block 10 (no result: KCNK3 inh) | KCNQ1 block val 62 | CHO Tl flux inactive | KCNQ2 spec 61% | KCNQ1-KCNE1 inh inactive
NC(=O)c1ccc(NC(=O)COC(=O)CNC(=O)c2sc3ccccc3c2Cl)cc1	none (no result: hERG protect, KCNK9 inh, KCNQ1 block, KCNQ1 act)
CCCS(=O)(=O)c1c(S(=O)(=O)CCC)c2c(C)cccn2c1C(N)=O	none
Cc1cc(OCCN2CC(C)OC(C)C2)ccc1[N+](=O)[O-] (configuration not stated)	none
CCOC(=O)[C@@H]1[C@H]2COc3cc(OC)ccc3[C@@H]2N2C(=O)N(c3ccccc3)C(=O)[C@@]12C	none (no result: hERG protect, KCNK9 inh, KCNQ1 block, KCNQ1 act)
CC(c1ccon1)N(C)Cc1cn(Cc2ccccc2)nc1-c1ccc2c(c1)OCO2 (configuration not stated)	KCNQ1 block 6 | KCNQ1 block val 104.5 | CHO Tl flux inactive | KCNQ1 APC inh inactive | KCNQ2 spec 96.0% | KCNQ1-KCNE1 inh 57.0%
CCOC(=O)COc1cc(N2C(=O)CSCC2=O)c(Cl)cc1Cl	none
CCCCOc1[nH]c2nc(-c3ccco3)n(Cc3ccco3)c(=N)c2c1C#N	KCNK9 inh -7.2, KCNQ1 block 14 | KCNQ1 block val 76.5 | CHO Tl flux inactive | KCNQ2 spec 78.0% | KCNQ1-KCNE1 inh 81.0%
CCCS(=O)(=O)c1nc(S(=O)(=O)c2ccc(C)cc2)c(N2CCN(CCO)CC2)s1	none
CC1Cc2ccccc2N1C(=O)CNc1ccccc1N1CCCCC1 (configuration not stated)	KCNQ1 block 7 | KCNQ1 block val 81.0 | CHO Tl flux inactive | KCNQ2 spec 100.7% | KCNQ1-KCNE1 inh 86.0%
O=C1/C(=C\c2cc([N+](=O)[O-])ccc2O)SC(=S)N1Cc1ccc(Cl)cc1	KCNQ1 block 17 | KCNQ1 block val 165.0 | CHO Tl flux 0.22 | KCNQ2 spec inactive | KCNQ1-KCNE1 inh inactive
FC(F)(F)c1ccc(/C=N/n2c(C3CCCCC3)n[nH]c2=S)cc1	none
CCCCCCCCNCCS(=O)(=O)NN1CCOCC1	none (no result: hERG protect, KCNK9 inh, KCNQ1 block, KCNQ1 act)
CCCCn1c(=O)c2c(nc3n2CCCN3Cc2ccccc2)n(C)c1=O	none
Cc1csc(NC(=O)Nc2cccc(Cl)c2)n1	KCNQ1 block 6 | KCNQ1 block val 70.5 | CHO Tl flux inactive | KCNQ2 spec inactive | KCNQ1-KCNE1 inh 93.0%
CCOC(=O)N1CCN(c2nc3ccccc3nc2C(C#N)S(=O)(=O)c2ccc(C)cc2)CC1 (configuration not stated)	KCNQ1 block 9 | KCNQ1 block val 61.0 | CHO Tl flux inactive | KCNQ2 spec inactive | KCNQ1-KCNE1 inh 50.5%
COc1ccc(-n2c(SCC(=O)NCC3CCCO3)nc3c(c2=O)SC(C)C3)cc1 (configuration not stated)	none
Cc1ccccc1OCC(=O)Nc1ccccc1-c1ccccc1	KCNQ1 block 6 | KCNQ1 block val 128.0 | CHO Tl flux inactive | KCNQ1 APC inh inactive | KCNQ2 spec 113.7% | KCNQ1-KCNE1 inh 177.5%
CCC(c1nnnn1CCc1ccccc1)N(Cc1ccco1)Cc1cc2cc(C)cc(C)c2[nH]c1=O (configuration not stated)	none
CN(Cc1c(F)cccc1Cl)C(=O)CNC(=O)c1sc2ccccc2c1Cl	none
CC1CCN(CCCOc2ccc(Br)cc2Cl)CC1	KCNQ1 block 7 | KCNQ1 block val 62 | CHO Tl flux inactive | KCNQ2 spec inactive | KCNQ1-KCNE1 inh 90%
CC(NC(=O)Nc1ccc(Cl)c(Cl)c1)C(c1ccccc1)N1CCOCC1 (configuration not stated)	KCNQ1 block 9 | KCNQ1 block val 105.0 | CHO Tl flux inactive | KCNQ1 APC inh active | KCNQ2 spec 81.3% | KCNQ1-KCNE1 inh 79.0%
COc1ccc(S(=O)(=O)N2CCN(c3c(C)cccc3C)CC2)cc1OC	KCNQ1 block 8 | KCNQ1 block val 99.0 | CHO Tl flux 0.363 | KCNQ2 spec 110.0% | KCNQ1-KCNE1 inh 92.5%
Cc1ccc(S(=O)(=O)NC(=O)c2cc(C)n(-c3ccc(N(C)C)cc3)c2C)cc1	KCNQ1 block 6 | KCNQ1 block val 30.5 | CHO Tl flux inactive | KCNQ2 spec inactive | KCNQ1-KCNE1 inh inactive
Cc1ccc(NC(=O)C2CC(=O)N(CCc3ccccc3)C2)c(C)c1 (configuration not stated)	none
O=C(NC1CCCC1)c1cc(COc2ccc3ncccc3c2)on1	KCNQ1 block 8 | KCNQ1 block val 91.0 | CHO Tl flux inactive | KCNQ1 APC inh active | KCNQ2 spec inactive | KCNQ1-KCNE1 inh inactive
O=C(CN1CCN(S(=O)(=O)c2cccs2)CC1)N1CCCCC1	none (no result: hERG protect, KCNK9 inh, KCNQ1 block, KCNQ1 act)
Cn1cccc1C(=O)NCc1ccc(S(N)(=O)=O)cc1	none
CN(Cc1cccnc1)C(=O)c1cc(COc2ccc3c(c2)CCCC3)on1	KCNQ1 block 7 | KCNQ1 block val 115.0 | CHO Tl flux inactive | KCNQ1 APC inh inactive | KCNQ2 spec 81.0% | KCNQ1-KCNE1 inh 45.5%
CCN(CC)CCSc1nnc2c3ccccc3n(CCc3ccccc3)c2n1	none
COc1ccc(NC2CCCN(C(=O)CCN3CCOCC3)C2)cc1 (configuration not stated)	none
O=C(Nc1ccc(C(F)(F)F)cc1)c1ccc2nc[nH]c2c1	KCNQ1 block 6 | KCNQ1 block val 78.0 | CHO Tl flux inactive | KCNQ2 spec 86.3% | KCNQ1-KCNE1 inh inactive
O=C(c1cnn2c(-c3ccccc3)cc(-c3ccccc3)nc12)N1CCN(Cc2ccccc2)CC1	KCNQ1 block 7 | KCNQ1 block val 129.5 | CHO Tl flux 0.311 | KCNQ2 spec 153.7% | KCNQ1-KCNE1 inh active
CC(=O)c1ccc(Nc2nc(NCCO)nc(OC(C(F)(F)F)C(F)(F)F)n2)cc1	KCNQ1 block 8 | KCNQ1 block val 85.0 | CHO Tl flux inactive | KCNQ2 spec inactive | KCNQ1-KCNE1 inh 113.5%
CCCc1nn(-c2ccccc2)c2c1C(c1cccs1)C(C#N)=C(N)O2 (configuration not stated)	KCNQ1 block 7 | KCNQ1 block val inactive | CHO Tl flux inactive | KCNQ2 spec inactive | KCNQ1-KCNE1 inh inactive
COc1ccc(/C=N/n2c(-c3ccccc3)n[nH]c2=S)cc1	none
CCC(c1nnnn1Cc1ccco1)N(CCc1ccccc1)Cc1cc2cc(C)ccc2[nH]c1=O (configuration not stated)	none
C[C@@H]1CN([C@@H](C)CO)C(=O)c2cc(NS(=O)(=O)c3cccs3)ccc2O[C@H]1CN(C)Cc1ccc(C(F)(F)F)cc1	none (no result: hERG protect, KCNK9 inh, KCNQ1 block, KCNQ1 act)
